Data as given in ChEMBL document CHEMBL4138228, “Substituted carbamothioic amine-1-carbothioic thioanhydrides as novel trichomonicidal fungicides: Design, synthesis, and biology” (Eur J Med Chem, 2018).
≈ marks a conversion by molar mass, not a printed value.

Columns and labels:
Candida albicans [1] = test: Antifungal activity against Candida albicans ATCC 14053 after 48 hrs by broth microdilution method; type: functional; details: ATCC 14053, 48 h
In short: (§1)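 Broth microdilution per NCCLS guidelines in MOPS-buffered RPMI 1640; starting inoculum 1-5 x 10^3 CFU/mL; plates incubated at 35 °C; MIC recorded after 48 h; fluconazole as reference; experiments repeated three times.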

Sporothrix schenckii = test: Antifungal activity against Sporothrix schenckii after 48 hrs by broth microdilution method; type: functional; in short: as §1
Nakaseomyces glabratus = test: Antifungal activity against Candida glabrata ATCC 2001 after 48 hrs by broth microdilution method; type: functional; details: ATCC 2001, 48 h; in short: as §1
Candida parapsilosis = test: Antifungal activity against Candida parapsilosis ATCC 22019 after 48 hrs by broth microdilution method; type: functional; details: Lodderomyces parapsilosis, ATCC 22019, 48 h; in short: as §1
Trichomonas vaginalis [2] = test: Potency index, ratio of metronidazole MIC to test compound MIC for metronidazole-resistant Trichomonas vaginalis CDC085 ATCC 50143; type: functional
Candida albicans [3] = test: Antifungal activity against Candida albicans ATCC 66027 after 48 hrs by broth microdilution method; type: functional; details: ATCC 66027, 48 h; in short: as §1
Candida albicans [4] = test: Antifungal activity against Candida albicans patient isolate after 48 hrs by broth microdilution method; type: functional; in short: as §1
Candida albicans [5] = test: Antifungal activity against Candida albicans ATCC 10231 after 48 hrs by broth microdilution method; type: functional; details: ATCC 10231, 48 h; in short: as §1
Trichomonas vaginalis [6] = test: Antitrichomonas activity against metronidazole-resistant Trichomonas vaginalis CDC085 ATCC 50143 assessed as decrease in cell viability after 48 hrs by trypan blue exclusion method; type: functional; details: CDC085 ATCC 50143, 48 h
Trichomonas vaginalis [7] = test: Antitrichomonas activity against metronidazole-susceptible Trichomonas vaginalis assessed as decrease in cell viability after 48 hrs by trypan blue exclusion method; type: functional
Cryptococcus neoformans = test: Antifungal activity against Cryptococcus neoformans after 48 hrs by broth microdilution method; type: functional; in short: as §1
[8] = test system: Trichophyton mentagrophytes; test: Antifungal activity against Trichophyton mentagrophytes after 48 hrs by broth microdilution method; type: functional; in short: as §1
[9] = Selectivity index, ratio of IC50 for human HeLa cells to MIC for metronidazole-susceptible Trichomonas vaginalis; type: toxicity; details: read-out: Selectivity Index
[10] = Selectivity index, ratio of IC50 for human HeLa cells to MIC for metronidazole-resistant Trichomonas vaginalis CDC085 ATCC 50143; type: toxicity; details: read-out: Selectivity Index
HeLa = test: Cytotoxicity against human HeLa cells after 24 hrs by MTT assay; type: cell-based
Candida albicans [11] = test: Antifungal activity against Candida albicans MTCC 183 after 48 hrs by broth microdilution method; type: functional; details: MTCC 183, 48 h; in short: as §1

| SMILES | MIC (Candida albicans [1]) [µM] | MIC (Sporothrix schenckii) [µM] | MIC (Nakaseomyces glabratus) [µM] | MIC (Candida parapsilosis) [µM] | Ratio (Trichomonas vaginalis [2]) | MIC (Candida albicans [3]) [µM] | MIC (Candida albicans [4]) [µM] | MIC (Candida albicans [5]) [µM] | MIC (Trichomonas vaginalis [6]) [µM] | MIC (Trichomonas vaginalis [7]) [µM] | MIC (Cryptococcus neoformans) [µM] | MIC [8] [µM] | selectivity ratio [9] | selectivity ratio [10] | IC50 (HeLa) [mM] | MIC (Candida albicans [11]) [µM] |
| --- | --- | --- | --- | --- | --- | --- | --- | --- | --- | --- | --- | --- | --- | --- | --- | --- |
| CN(C)C(=S)SC(=S)N1CCN(c2cccc(Cl)c2Cl)CC1 | > 127 | 15.9 (≈ 6.26 µg/mL) | > 127 | 31.7 (≈ 12.5 µg/mL) | 1.3 - 9.5 | > 127 | 31.7 (≈ 12.5 µg/mL) | > 127 | 127 (≈ 50.1 µg/mL) | 63.5 (≈ 25 µg/mL) | 127 (≈ 50.1 µg/mL) | 15.9 (≈ 6.26 µg/mL) | 25 | 12 | 1.59 | 63.5 (≈ 25 µg/mL) |
| CN(C)C(=S)SC(=S)N1CCN(C(=S)NC2CCCCC2)CC1 | > 128 | 128 (≈ 50 µg/mL) | > 128 | 128 (≈ 50 µg/mL) | 1.3 - 11.2 | > 128 | > 128 | > 128 | 63.9 (≈ 25 µg/mL) | 32 (≈ 12.5 µg/mL) | > 128 | 128 (≈ 50 µg/mL) | > 161 | > 79 | > 5 | > 128 |
| CN(C)C(=S)SC(=S)N1CCN(c2cccc(Cl)c2)CC1 | > 139 | 34.7 (≈ 12.5 µg/mL) | > 139 | 8.66 (≈ 3.12 µg/mL) | 1.3 - 9.5 | > 139 | 34.7 (≈ 12.5 µg/mL) | > 139 | 278 (≈ 100 µg/mL) | 139 (≈ 50 µg/mL) | 139 (≈ 49.9 µg/mL) | 34.7 (≈ 12.5 µg/mL) | 36 | 18 | > 5 | 69.3 (≈ 25 µg/mL) |
| CN1CCN(C(=S)SC(=S)N(C)C)CC1 | 95 (≈ 25 µg/mL) | 95 (≈ 25 µg/mL) | 190 (≈ 50.1 µg/mL) | 190 (≈ 50.1 µg/mL) | 1.3 - 9.5 | 47.5 (≈ 12.5 µg/mL) | 95 (≈ 25 µg/mL) | 190 (≈ 50.1 µg/mL) | 95 (≈ 25 µg/mL) | 47.5 (≈ 12.5 µg/mL) | 190 (≈ 50.1 µg/mL) | 95 (≈ 25 µg/mL) | 26 | 12 | 1.22 | 95 (≈ 25 µg/mL) |
| CN(C)C(=S)SC(=S)N1CCCCC1 | 25.2 (≈ 6.26 µg/mL) | 101 (≈ 25 µg/mL) | 50.4 (≈ 12.5 µg/mL) | 101 (≈ 25 µg/mL) | 1.5 - 3.8 | 50.4 (≈ 12.5 µg/mL) | 101 (≈ 25 µg/mL) | 50.4 (≈ 12.5 µg/mL) | 101 (≈ 25 µg/mL) | 25.2 (≈ 6.26 µg/mL) | 202 (≈ 50.1 µg/mL) | 101 (≈ 25 µg/mL) | > 200 | > 50 | > 5 | 50.4 (≈ 12.5 µg/mL) |
| CCN(CC)C(=S)SC(=S)N(C)C | > 212 | 26.5 (≈ 6.26 µg/mL) | > 212 | 26.5 (≈ 6.26 µg/mL) | 1.5 - 3.8 | 53 (≈ 12.5 µg/mL) | 53 (≈ 12.5 µg/mL) | > 212 | 106 (≈ 25 µg/mL) | 53 (≈ 12.5 µg/mL) | 106 (≈ 25 µg/mL) | 26.5 (≈ 6.26 µg/mL) | > 94 | > 47 | > 5 | 106 (≈ 25 µg/mL) |
